# An excerpt weighted towards active compounds, which were near 12% of everything screened.
# WT yeast gro inh – growth inhibition of WT strain, primary screen, mitochondrial fusion inhibitor project, WT and mutant strains, chemical genetic | mitochondrial fusion phenotypic screen | inhibition, % at 10 µM | 190,000 compounds, 2.1% hits; in the data active means inhibition above about 58%; tested in S. cerevisiae
# RAM inhibit – inhibitors of the yeast RAM network, primary screen, dse1pr::URA3 reporter, 5-FOA selection; inhibition, % at 50 µM; 190,000 compounds, 1.8% hits; S. cerevisiae dse1pr::URA3 reporter, 5-FOA growth OD615, 2 d; analog-sensitive cbk1-as2 kinase mutant strain; AID 868, 2007;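 active means inhibition above a set limit, 3 SD over mean compound inhibition, cut at about 8.4% in these data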;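 further: inhibition rescues growth on 5-FOA so higher OD means more RAM inhibition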
# ABCG2 inh – ABCG2 efflux pump inhibitors, primary screen, multiplex with ABCB1, IgMXP3 cells, flow cytometry. 190,000 compounds, 0.1% hits. JC-1 efflux. inhibition, % at 6.6 µM. Broad substrate specificity ATP-binding cassette transporter ABCG2 (Homo sapiens), Q9UNQ0;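 active means inhibition above 80%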
# Target sequence (Q9UNQ0 whole entry, looked up): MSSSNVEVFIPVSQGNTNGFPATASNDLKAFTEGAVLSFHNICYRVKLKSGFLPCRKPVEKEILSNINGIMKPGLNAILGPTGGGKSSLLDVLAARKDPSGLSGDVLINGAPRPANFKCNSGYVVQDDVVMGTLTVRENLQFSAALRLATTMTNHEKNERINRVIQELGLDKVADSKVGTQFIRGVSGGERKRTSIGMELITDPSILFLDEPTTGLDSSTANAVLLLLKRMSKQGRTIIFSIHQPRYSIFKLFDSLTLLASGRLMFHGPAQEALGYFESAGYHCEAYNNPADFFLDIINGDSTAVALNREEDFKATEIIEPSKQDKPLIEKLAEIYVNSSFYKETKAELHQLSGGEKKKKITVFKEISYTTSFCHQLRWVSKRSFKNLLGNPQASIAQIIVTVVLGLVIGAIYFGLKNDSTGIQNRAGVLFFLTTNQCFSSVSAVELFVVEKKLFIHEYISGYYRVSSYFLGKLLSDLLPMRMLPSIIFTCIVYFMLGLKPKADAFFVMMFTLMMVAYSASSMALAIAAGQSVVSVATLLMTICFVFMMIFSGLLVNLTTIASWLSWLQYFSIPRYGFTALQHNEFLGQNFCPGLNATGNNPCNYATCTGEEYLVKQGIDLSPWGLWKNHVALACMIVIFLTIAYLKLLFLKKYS
#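 Measure – % inhibition of efflux relative to nicardipine and DMSO · Test system – ABCG2 IgMXP3 and barcoded ABCB1 CCRF-Adr cell mix · Control set – nicardipine as high control, DMSO as low control · Compound – one concentration, 6.6 µM final · Signal – flow cytometry of retained JC-1 fluorescence · Timing – 10 min exposure at 25 °C with rotation, no wash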
# Lmaj promast – Leishmania major promastigote growth inhibition, primary screen; Leishmania major promastigotes, resazurin fluorescence viability; inhibition, % at 10 µM; 200,000 compounds, 9% hits; AID 1063, 2008; in the data active means inhibition above about 50%;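 further: promastigotes grown with compound for 44 hours at 28 °C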
# ABCB1 inh – ABCB1 efflux pump inhibitors, primary screen, cell-based, multiplex, flow cytometry, ABCG2 counter-screen | ATP-dependent translocase ABCB1 (Homo sapiens), P08183 | CCRF-Adr cells, JC-1 efflux | inhibition, % at 6.6 µM | 190,000 compounds, 0.067% hits | AID 1326, 2008; in the data active means inhibition above about 40%;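 further: higher value means more JC-1 retained so stronger ABCB1 efflux block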
# A number is an active result; i = inactive; nt = no result given.
SMILES,WT yeast gro inh,RAM inhibit,ABCG2 inh,Lmaj promast,ABCB1 inh
COc1cc(NC(=O)Nc2cccc(Cl)c2)c(OC)cc1NC(=O)CN1CCCCC1,i,i,i,51.1,i
CCCC(=Nc1ccccc1OC)C1=C(O)CC(c2ccccc2)CC1=O (stereo not drawn),i,i,i,99.3,i
O=C(/C=C/c1ccccc1)CC(=O)c1ccccc1O,i,i,i,i,i
COC(=O)c1sccc1-c1ccc(C(=O)Nc2cccc(Cl)c2)o1,i,9.8,i,i,i
COC(=O)c1c(NC(=O)c2cccnc2Cl)sc(C(=O)N(C)C)c1C,i,i,i,i,i
CC1=C(C(N)=O)C(c2cccnc2)n2nc(-c3cccc(Cl)c3)nc2N1 (stereo not drawn),i,i,i,67.4,i
CN(C)C(C)(C)C#CCC(c1ccccc1)c1ccccc1,i,i,i,100.0,i
CCCCc1ccc(NC(=S)NCc2cccc(OC)c2)cc1,65.9,i,i,i,i
CCCOc1ccc(-c2csc(N)n2)cc1[N+](=O)[O-],75.8,i,i,i,i
CC(=O)c1cccc2c(O)c(C3=Nc4ccccc4C3=O)[nH]c12,i,i,i,99,i
C/C(=N\NC(=O)c1ccc([N+](=O)[O-])cc1Cl)c1ccccc1,i,i,i,i,i
CC(=O)c1cc(CC=C(C)C)c(O)c(CC=C(C)C)c1O,i,i,i,i,i
O=C(CCCc1nc2ccccc2s1)NC(c1ccccc1)c1ccccc1,i,i,i,i,i
O=C(COc1ccc(S(=O)(=O)N2CCCCC2)cc1)NCc1cccnc1,i,i,i,i,i
Cc1cccc(/C=N/NC(=O)c2cc(-c3cccnc3)nc3c2c(C)nn3-c2ccccc2)c1,i,i,i,62.5,i
Cc1noc(C)c1COC(=O)c1ccc(S(=O)(=O)N2CCCCC2)cc1,i,i,i,i,i
CS(=O)(=O)c1ccc(S(=O)CC(=O)Oc2ccc(Cl)cc2)c([N+](=O)[O-])c1 (stereo not drawn),i,i,i,i,i
COc1cc(/C=C2\C(=O)N(CCC#N)N=C2C)ccc1OCC(=O)Nc1ccccc1,i,i,i,60,i
Cc1cccc(Cl)c1OCCCCn1ccnc1,i,i,i,98,i
CN(C)C=NC(=O)c1ccc(N2CCN(c3ncc(C(F)(F)F)cc3Cl)CC2)cc1,i,9.0,i,i,i
CSc1nc2ccc(NS(=O)(=O)c3ccccc3F)cc2s1,i,i,i,59.4,i
C/C=N\NC(=O)COc1cc(C)ccc1C,i,i,i,i,i
COc1ccc(NS(=O)(=O)c2cccc(C(=O)N/N=C/c3ccc(O)cc3)c2)cc1,i,i,i,i,i
CN1CCc2c(c3ccccc3n2C)C1,i,i,i,i,i
CC1(C)N([O-])C2=C(CCCC2)[N+]1=O,i,i,i,i,i
SMILES,WT yeast gro inh,RAM inhibit,ABCG2 inh,Lmaj promast,ABCB1 inh
O=C(Nc1ccc(S(=O)(=O)Nc2nccs2)cc1)c1ccc(N2C(=O)c3ccccc3C2=O)cc1,i,i,i,100.6,i
C/C(=N\NC(=S)NCc1ccccc1)c1ccccc1,62,i,i,i,i
COc1cc(/C=N/Nc2cccc(C)c2)ccc1OC(=O)c1cccs1,i,i,i,i,i
Cc1ccccc1CN1CCN(Cc2ccccc2C(F)(F)F)CC1,i,i,i,i,i
CC(=O)c1cccc(CN2CCN(C(C)C)C(CCO)C2)c1 (stereo not drawn),i,i,i,i,i
CCCCC(=O)Oc1ccccc1C1SCc2cc(C)c(C)cc2CS1,i,i,i,i,i
CS(=O)(=O)N1CCN=C1SCc1ccc([N+](=O)[O-])cc1,i,i,i,i,i
CN(C)c1ccc(C(=O)c2ccccc2)cc1,i,i,i,i,i
COc1ccc(-c2csc(NC(=O)CSc3n[nH]c(N)n3)n2)cc1,i,i,i,i,i
O=C(N/N=C/c1ccccn1)c1cc(-c2ccc(Cl)cc2)nc2ccccc12,i,i,i,98,i
COc1ccccc1/C=C(/NC(=O)c1ccc(Cl)cc1Cl)C(=O)O,i,i,i,i,i
O=C(NCC1CCCO1)c1sc2cc(Cl)ccc2c1Cl (stereo not drawn),i,i,i,i,i
Cc1cc(S(=O)(=O)N2CCCOC2CNC(=O)C(=O)NCc2ccco2)ccc1F (stereo not drawn),i,i,i,i,i
CCCCc1nc2ccccc2c(N)c1CCC (tested in a mixture with another compound),i,i,i,95.3,i
O=S(=O)(c1ccc(Cl)s1)N1CCN(C/C=C/c2ccccc2)CC1,i,i,i,83,i
CN(C)C(=O)N1CCCC(C(=O)NCc2ccc(F)cc2Cl)C1 (stereo not drawn),i,i,i,i,i
COc1ccccc1-n1c(SCC(=O)c2ccc(O)cc2O)nc2cc([N+](=O)[O-])ccc21,77.4,i,i,51.4,i
O=C(Cc1ccc(Cl)cc1Cl)Nc1ccc(OC(F)F)c(Cl)c1,i,i,i,52.5,i
Cc1cc(C)nc(NC(=NCCc2c[nH]c3ccccc23)NC(=O)Nc2ccc(Cl)cc2)n1,i,i,i,73.1,i
COc1ccccc1C1CN(c2ccc(F)cc2F)N=C1c1cccs1 (stereo not drawn),79,i,i,i,i
Cc1ccc(-c2nnc(Nc3ccccc3)c3ccccc23)cc1S(=O)(=O)NCC1CCCO1 (stereo not drawn),i,i,i,80.3,i
Cc1ccccc1OCc1nc(-c2ccc(NC(=O)c3cccs3)cc2)no1,i,i,i,71.2,i
COc1ccc(Nc2nnc(SCc3cc([N+](=O)[O-])cc4c3OCOC4)s2)cc1,i,i,i,i,i
c1ccc(COc2cccc(CNCc3ccccn3)c2)cc1,i,i,i,96,i
C=CCN(CC=C)C(=O)COC(=O)c1ccc(Sc2ncn[nH]2)c([N+](=O)[O-])c1,i,i,i,i,i
SMILES,WT yeast gro inh,RAM inhibit,ABCG2 inh,Lmaj promast,ABCB1 inh
NC(=O)C1(N2CCCCC2)CCN(c2nc(-c3ccc(Br)cc3)cs2)CC1,65,i,i,i,i
COc1cc(/C=N/Nc2ccc3ccccc3c2)ccc1OC(=O)c1ccco1,i,i,i,88,i
CC(=O)NCCn1c(SCc2ccccc2F)nc2ccccc2c1=O,i,i,i,i,i
N#CC1=C(N)Oc2c(ccc3cccnc23)C1c1cccnc1 (stereo not drawn),i,i,i,i,i
O=C(CSc1nnc(CNC(=O)c2ccco2)o1)Nc1nc2ccccc2s1,i,i,i,i,i
C/C(N)=C(/C#N)C(=O)COC(=O)CNC(=O)c1ccc(Cl)cc1Cl,i,i,i,i,i
Fc1ccccc1CSc1nnc(-c2cnccn2)n1Cc1ccco1,i,i,i,i,i
COC(=O)C1=C(O)CSC1=Nc1ccccc1,i,i,i,i,i
O=S(=O)(Nc1cc(Cl)ccc1N1CCCCC1)c1cccs1,60,i,i,i,i

# Source: PubChem (several laboratories)
